Assay [1] is described as follows: Growth inhibition of human HSC3 cells after 24 hrs by Clonogenic cell survival assay. The assay is classed as functional, cell-based. The following applies: HSC-3, 24 h. An outline of the steps: (§1)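 Two-dimensional colony formation (clonogenic survival) of human UM-UC-3 bladder carcinoma and HSC-3 oral squamous carcinoma cells, assessing the cytostatic effect on colony growth.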

Assay [2] concerns the target Serine/threonine-protein kinase pim-1 (Homo sapiens, UniProt P11309). Nature of the assay: Inhibition of Pim1 (unknown origin) using luciferase-luciferin based ATP detection reagent at 1 uM by Kinase-Glo assay. A general note: Kinase-Glo reads ATP consumption through a luciferase reaction.
Assay [3] has as its target Tyrosine-protein kinase JAK2 (Homo sapiens) (UniProt O60674). Nature of the assay: Inhibition of JAK2 (unknown origin) at 1 uM.
Assay [4] can be described thus: Growth inhibition of human UM-UC-3 cells after 24 hrs by Clonogenic cell survival assay. The assay is classed as functional, cell-based. The following applies: UMUC3, 24 h. An outline of the steps:
as §1

In assay [5] the target is T1, Muscle, skeletal receptor tyrosine-protein kinase (Homo sapiens) (UniProt O15146).
T1 sequence (whole entry): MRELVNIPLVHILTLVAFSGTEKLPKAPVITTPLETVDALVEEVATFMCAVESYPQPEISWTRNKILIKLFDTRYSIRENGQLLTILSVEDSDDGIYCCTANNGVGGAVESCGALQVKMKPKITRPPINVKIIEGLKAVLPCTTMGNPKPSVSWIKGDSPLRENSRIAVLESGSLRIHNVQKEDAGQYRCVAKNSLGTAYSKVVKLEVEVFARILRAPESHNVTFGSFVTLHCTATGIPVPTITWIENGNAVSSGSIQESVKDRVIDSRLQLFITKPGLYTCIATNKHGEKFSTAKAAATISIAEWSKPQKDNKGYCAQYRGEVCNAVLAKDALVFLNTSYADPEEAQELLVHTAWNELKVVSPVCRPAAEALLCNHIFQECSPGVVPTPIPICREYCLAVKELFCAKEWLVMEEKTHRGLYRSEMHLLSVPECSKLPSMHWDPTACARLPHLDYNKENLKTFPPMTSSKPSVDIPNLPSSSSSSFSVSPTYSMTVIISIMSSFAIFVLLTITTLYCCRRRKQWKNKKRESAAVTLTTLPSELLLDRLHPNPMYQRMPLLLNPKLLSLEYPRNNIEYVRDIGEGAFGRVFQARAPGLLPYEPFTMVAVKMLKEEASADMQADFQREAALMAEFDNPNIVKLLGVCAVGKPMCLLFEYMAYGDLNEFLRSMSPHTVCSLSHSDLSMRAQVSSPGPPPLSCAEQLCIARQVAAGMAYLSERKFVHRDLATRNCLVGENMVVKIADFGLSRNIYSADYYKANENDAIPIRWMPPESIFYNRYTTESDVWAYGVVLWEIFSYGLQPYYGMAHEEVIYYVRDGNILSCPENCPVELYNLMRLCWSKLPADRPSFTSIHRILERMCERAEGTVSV
Nature of the assay: Inhibition of MUSK (unknown origin) at 1 uM.

Assay [6] has as its target Tyrosine-protein kinase Fyn (Homo sapiens) (UniProt P06241). Nature of the assay: Inhibition of FYN (unknown origin) at 1 uM.
Assay [7] concerns the target Tyrosine-protein kinase Lck (Homo sapiens) (UniProt P06239). Nature of the assay: Inhibition of LCK (unknown origin) at 1 uM.
Assay [8] addresses Casein kinase II subunit alpha (Homo sapiens) (UniProt P68400). Nature of the assay: Inhibition of CK2a (unknown origin) at 1 uM.
Assay [9] concerns the target Proto-oncogene tyrosine-protein kinase Src (Homo sapiens) (UniProt P12931). Nature of the assay: Inhibition of c-Src (unknown origin) at 1 uM.

Chain of Tyrosine-protein kinase JAK2 (Homo sapiens) (O60674 whole entry): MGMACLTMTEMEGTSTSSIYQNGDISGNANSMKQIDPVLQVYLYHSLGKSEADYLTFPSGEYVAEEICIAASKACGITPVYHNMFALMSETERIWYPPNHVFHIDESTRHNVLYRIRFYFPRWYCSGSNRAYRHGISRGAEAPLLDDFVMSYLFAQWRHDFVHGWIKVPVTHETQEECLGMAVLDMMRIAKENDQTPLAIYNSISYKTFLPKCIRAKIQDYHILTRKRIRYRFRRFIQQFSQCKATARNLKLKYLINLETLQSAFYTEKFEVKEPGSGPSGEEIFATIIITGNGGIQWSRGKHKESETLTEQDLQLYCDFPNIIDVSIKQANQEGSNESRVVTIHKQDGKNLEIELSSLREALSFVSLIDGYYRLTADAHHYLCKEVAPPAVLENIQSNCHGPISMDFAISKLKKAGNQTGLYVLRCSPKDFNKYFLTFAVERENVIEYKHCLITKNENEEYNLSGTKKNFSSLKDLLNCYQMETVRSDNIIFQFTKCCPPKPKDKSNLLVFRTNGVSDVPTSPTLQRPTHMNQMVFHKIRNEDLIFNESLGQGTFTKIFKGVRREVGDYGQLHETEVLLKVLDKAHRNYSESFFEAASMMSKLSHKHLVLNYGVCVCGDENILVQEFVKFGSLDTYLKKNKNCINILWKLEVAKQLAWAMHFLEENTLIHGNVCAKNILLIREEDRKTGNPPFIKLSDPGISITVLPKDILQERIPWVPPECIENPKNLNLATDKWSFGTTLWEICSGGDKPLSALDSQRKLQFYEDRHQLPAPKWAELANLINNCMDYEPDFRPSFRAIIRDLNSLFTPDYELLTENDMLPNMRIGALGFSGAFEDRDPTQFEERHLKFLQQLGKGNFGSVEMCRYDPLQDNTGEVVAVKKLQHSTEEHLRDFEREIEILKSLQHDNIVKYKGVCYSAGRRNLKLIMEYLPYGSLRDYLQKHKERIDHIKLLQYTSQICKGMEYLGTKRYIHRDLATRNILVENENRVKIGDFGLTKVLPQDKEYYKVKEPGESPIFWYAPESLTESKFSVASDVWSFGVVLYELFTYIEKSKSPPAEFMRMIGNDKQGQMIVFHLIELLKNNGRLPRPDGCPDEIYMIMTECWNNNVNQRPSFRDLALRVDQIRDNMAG
Chain of Tyrosine-protein kinase Fyn (Homo sapiens) (P06241 2-537 limits assumed): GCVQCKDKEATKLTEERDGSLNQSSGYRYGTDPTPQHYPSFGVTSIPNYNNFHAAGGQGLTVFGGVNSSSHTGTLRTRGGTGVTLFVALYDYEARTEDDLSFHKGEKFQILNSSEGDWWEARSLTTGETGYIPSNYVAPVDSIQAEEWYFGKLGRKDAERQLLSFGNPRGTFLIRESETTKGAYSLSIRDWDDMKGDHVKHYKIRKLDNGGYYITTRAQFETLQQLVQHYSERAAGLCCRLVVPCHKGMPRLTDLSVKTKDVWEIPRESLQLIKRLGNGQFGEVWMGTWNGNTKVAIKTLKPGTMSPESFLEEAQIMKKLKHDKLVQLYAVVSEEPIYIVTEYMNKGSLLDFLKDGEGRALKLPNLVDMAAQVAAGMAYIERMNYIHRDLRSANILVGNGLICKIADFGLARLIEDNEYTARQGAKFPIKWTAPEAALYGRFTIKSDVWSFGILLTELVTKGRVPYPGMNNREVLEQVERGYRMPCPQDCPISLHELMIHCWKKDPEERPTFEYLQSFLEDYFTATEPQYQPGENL
Chain of Tyrosine-protein kinase Lck (Homo sapiens) (P06239 2-509 limits assumed): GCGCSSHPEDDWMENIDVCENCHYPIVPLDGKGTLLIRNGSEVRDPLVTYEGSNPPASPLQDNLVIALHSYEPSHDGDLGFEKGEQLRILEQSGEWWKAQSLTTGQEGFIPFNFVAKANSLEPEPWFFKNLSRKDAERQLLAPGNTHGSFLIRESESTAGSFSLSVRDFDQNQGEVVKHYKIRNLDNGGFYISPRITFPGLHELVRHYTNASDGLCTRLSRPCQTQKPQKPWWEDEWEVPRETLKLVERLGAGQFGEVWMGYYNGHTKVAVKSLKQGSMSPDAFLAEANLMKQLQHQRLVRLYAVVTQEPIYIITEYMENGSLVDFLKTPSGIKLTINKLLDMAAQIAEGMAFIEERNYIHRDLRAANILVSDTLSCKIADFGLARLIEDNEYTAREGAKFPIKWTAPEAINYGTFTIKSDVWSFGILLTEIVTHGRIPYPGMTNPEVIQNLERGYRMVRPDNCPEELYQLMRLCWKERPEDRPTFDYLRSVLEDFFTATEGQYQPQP
Chain of Proto-oncogene tyrosine-protein kinase Src (Homo sapiens) (P12931 2-536 limits assumed): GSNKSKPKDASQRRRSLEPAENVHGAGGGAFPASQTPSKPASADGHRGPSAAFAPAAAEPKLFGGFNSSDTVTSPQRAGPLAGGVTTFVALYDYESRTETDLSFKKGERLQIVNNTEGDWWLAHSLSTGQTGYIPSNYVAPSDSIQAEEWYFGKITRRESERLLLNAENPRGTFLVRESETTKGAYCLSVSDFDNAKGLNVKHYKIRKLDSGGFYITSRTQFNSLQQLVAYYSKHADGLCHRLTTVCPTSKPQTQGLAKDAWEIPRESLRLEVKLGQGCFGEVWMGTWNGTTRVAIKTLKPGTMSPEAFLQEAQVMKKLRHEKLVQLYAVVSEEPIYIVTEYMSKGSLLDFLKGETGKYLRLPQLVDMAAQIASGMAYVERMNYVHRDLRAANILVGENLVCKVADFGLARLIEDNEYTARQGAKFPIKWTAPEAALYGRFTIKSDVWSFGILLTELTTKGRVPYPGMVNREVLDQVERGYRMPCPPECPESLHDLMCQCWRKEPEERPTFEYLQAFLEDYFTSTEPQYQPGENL
Chain of Casein kinase II subunit alpha (Homo sapiens) (P68400 whole entry, looked up): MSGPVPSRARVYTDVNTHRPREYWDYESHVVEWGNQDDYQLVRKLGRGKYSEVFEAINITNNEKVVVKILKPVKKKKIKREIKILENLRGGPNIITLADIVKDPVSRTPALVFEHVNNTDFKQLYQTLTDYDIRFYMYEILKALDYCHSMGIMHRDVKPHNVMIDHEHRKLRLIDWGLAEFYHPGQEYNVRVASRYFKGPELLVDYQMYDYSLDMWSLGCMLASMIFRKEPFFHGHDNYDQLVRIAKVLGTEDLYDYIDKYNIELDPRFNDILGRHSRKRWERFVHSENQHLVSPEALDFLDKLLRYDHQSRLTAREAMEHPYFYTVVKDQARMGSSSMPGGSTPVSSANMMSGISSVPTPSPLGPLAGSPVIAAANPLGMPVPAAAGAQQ
Chain of Serine/threonine-protein kinase pim-1 (P11309 whole entry, looked up): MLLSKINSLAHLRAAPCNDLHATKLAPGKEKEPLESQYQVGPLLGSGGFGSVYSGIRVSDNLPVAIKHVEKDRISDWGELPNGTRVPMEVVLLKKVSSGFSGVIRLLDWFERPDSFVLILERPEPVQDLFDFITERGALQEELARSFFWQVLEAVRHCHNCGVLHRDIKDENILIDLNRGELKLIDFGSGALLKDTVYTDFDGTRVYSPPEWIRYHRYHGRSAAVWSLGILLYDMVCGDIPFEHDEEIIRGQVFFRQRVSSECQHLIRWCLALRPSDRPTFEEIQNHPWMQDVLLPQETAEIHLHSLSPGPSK

Regarding `CC(C)(O)[C@H]1CC[C@H](Nc2ccn3ncc(-c4cccc(Cl)c4)c3n2)CC1`, the EC50 (commonly the concentration giving half of the maximal effect) in assay [1] stood at 600 nM; in assay [4], 914 nM. For the same molecule, the inhibition (in general, the change of the read-out against control, counted positive when it falls) was greater than 98% in assay [2]; greater than 50% in [3]; greater than 80% in assay [5]; greater than 50% in assay [6]; greater than 80% in assay [7]; greater than 50% in [8]. In assay [9], this molecule yielded an inhibition greater than 50%.

Source of the values: ChEMBL document CHEMBL3351833, “Synthesis and Biological Evaluation of Pyrazolo[1,5-a]pyrimidine Compounds as Potent and Selective Pim-1 Inhibitors” (ACS Med Chem Lett, 2015).
